These results are taken from ChEMBL document CHEMBL5252566, “Antioxidant mechanisms and products of four 4',5,7-trihydroxyflavonoids with different structural types” (RSC Med Chem, 2023).

Holding throughout (type): functional
Test [1] is described as follows: Antioxidant activity assessed as oxygen scavenging activity measured every 30 sec for 5 min by UV-vis spectrophotometer analysis. In short, it runs like this:
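Superoxide generation uses pyrogallol autoxidation: sample plus pyrogallol (60 mM stock in 1 mM HCl) in 0.05 M Tris-HCl, pH 7.4. A325 is recorded every 30 s for 5 min. Scavenging comes from the absorbance increase over 5 min relative to no-sample control; IC50 from dose–response curve, mean ± SD (n = 3).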

The nature of test [2]: Antioxidant activity assessed as ABTS radical cation scavenging activity incubated for 10 mins under dark condition by microplate reader analysis. In short, it runs like this: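 ABTS˙+ is generated from 7.4 mM (NH4)2ABTS and 2.6 mM K2S2O8 solutions mixed 1:1 and kept dark at 27 °C for 12 h. It is diluted about 1:20 with water, then mixed with methanolic samples for 10 min dark at 27 °C and read at A734. % scavenging vs no-sample blank; IC50 from dose–response curve by linear regression, mean ± SD (n = 3).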

Test [3] is described as follows: Antioxidant activity assessed as DPPH radical scavenging activity incubated for 30 mins under dark condition by microplate reader analysis. The essentials: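 The radical solution is made from […] methanol solution and mixed with sample dissolved in methanol (ultrasonication at 40 °C). Incubation is 30 min dark at room temperature with read-out at A519. % scavenging vs no-sample blank; IC50 (final concentration giving 50% scavenging) from dose–response curve by linear regression, mean ± SD (n = 3).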
(In general: The DPPH test is a chemical assay of radical scavenging.)

In test [4] the test system is HT-22. Kind of test: Antioxidant activity in mouse HT-22 cells assessed as OH scavenging activity measured for 24 hrs by CCK-8 analysis. In short, it runs like this: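 HT22 cells are grown in DMEM/10% FBS at 37 °C, 5% CO2, seeded at 1 × 10^4 per well and left to adhere for 24 h. They are pretreated with sample at 50 μM final for 24 h (model group: medium), then exposed to Fenton reagent (200 μM H2O2 + 200 μM FeCl2) for 24 h. Medium is removed and CCK-8 added for 2 h; survival from A450, five wells per sample.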

For test [5], the system named is HT-22. Kind of test: Antioxidant activity in mouse HT-22 cells assessed as OH scavenging activity by chromogenic analysis. Also noted: concentration or dose not given beside the values.

Broadly, the IC50 is the midpoint of a concentration-inhibition curve.

Turning to `Cc1c(C)c2c(c(C)c1O)CCC(C)(C(=O)O)O2` (centres undefined) [TROLOX], the IC50 in test [1] is 963 µM; in test [2], 10.3 µM; in test [3], 19.8 µM.
Consider `O=c1c(-c2ccc(O)cc2)coc2cc(O)cc(O)c12` [GENISTEIN], for which the 50% inhibitory concentration (IC50) in test [1] came out at 88.8 µM; in test [2], 10.2 µM; in test [3], 1230 µM. The values for the Activity in the test with HT-22 [4] and in the test on HT-22 [5] were 68.54% and 36.39%, respectively.
Taken in the same sequence, the figures for `O=c1cc(-c2ccc(O)cc2)oc2cc(O)cc(O)c12` [APIGENIN] were 68.9 µM, 18.2 µM, 2760 µM, 73.32% and 33.26%.
With `O=C1O[C@H]([C@@H](O)CO)C(O)=C1O` [ASCORBIC ACID], the Activity in the test on HT-22 [5] was found to be 84.27%.
Consider `O=c1c(O)c(-c2ccc(O)cc2)oc2cc(O)cc(O)c12` [KAEMPFEROL], for which the values for the 50% inhibitory concentration (IC50) in test [1], in test [2] and in test [3] were 81.6 µM, 4.73 µM and 15.5 µM, respectively. In addition, the Activity in the test with HT-22 [4] is on record as 69.4%; in the test on HT-22 [5], 74.46%.
As for `O=C1C[C@@H](c2ccc(O)cc2)Oc2cc(O)cc(O)c21` [NARINGENIN], the IC50 in test [1] was found to be 24.2 µM; in test [2], 13 µM; in test [3], 1730 µM. Besides, the figures for the Activity in the test on HT-22 [4] and with HT-22 [5] were 80.65% and 33.85%, respectively.
